For test [1], the system named is Cavia porcellus. Description: In vivo inhibition of ovalbumin induced bronchoconstriction in guinea pig by 50 mg/kg 10 min prior to challenge. The test is classed as functional. The essentials: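 Male Hartley guinea pigs (350–600 g) sensitized to OA (5 mg ip + 5 mg sc), used 3–5 weeks later under pentobarbital (50 mg/kg ip), artificially ventilated. Indomethacin 10 mg/kg iv 9 min before challenge, chlorpheniramine 1.0 mg/kg iv 1 min later. Drug 50 mg/kg id 10 min before aerosolized 1% OA; controls saline.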

Test [2] concerns the target T1, Polyunsaturated fatty acid 5-lipoxygenase (Rattus norvegicus, UniProt P12527).
T1 sequence (P12527 whole entry): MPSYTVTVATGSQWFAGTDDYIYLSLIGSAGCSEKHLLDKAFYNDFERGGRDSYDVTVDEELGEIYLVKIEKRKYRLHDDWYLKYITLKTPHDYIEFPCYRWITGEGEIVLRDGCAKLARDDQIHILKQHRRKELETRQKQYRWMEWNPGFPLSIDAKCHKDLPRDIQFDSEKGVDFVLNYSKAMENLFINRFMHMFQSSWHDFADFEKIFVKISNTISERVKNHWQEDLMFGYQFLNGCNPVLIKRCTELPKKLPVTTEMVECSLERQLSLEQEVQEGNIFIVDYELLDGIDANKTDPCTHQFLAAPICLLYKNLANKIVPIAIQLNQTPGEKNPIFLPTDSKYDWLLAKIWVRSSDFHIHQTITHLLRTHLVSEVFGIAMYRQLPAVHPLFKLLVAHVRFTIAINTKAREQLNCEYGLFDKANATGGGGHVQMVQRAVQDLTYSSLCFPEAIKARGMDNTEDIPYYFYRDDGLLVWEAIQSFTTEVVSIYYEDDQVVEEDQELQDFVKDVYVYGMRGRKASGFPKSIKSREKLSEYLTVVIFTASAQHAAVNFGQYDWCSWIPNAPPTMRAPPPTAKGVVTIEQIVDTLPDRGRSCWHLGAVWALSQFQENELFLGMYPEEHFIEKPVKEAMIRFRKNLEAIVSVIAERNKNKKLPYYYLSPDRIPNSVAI
Put plainly: In vitro for inhibition of 5-HETE production in isolated rat polymorphonuclear leukocytes (PMNs). Format: functional. The essentials:
(§1)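 Peritoneal PMNs from female Wistar rats (150–250 g) given 6% glycogen ip; harvested at 24 h by lavage, resuspended at 2×10^7 cells/mL in HBSS with Ca2+/Mg2+ and 10 mM L-cysteine. Drug or vehicle preincubated 10 min at 37 °C; then A23187 (10 μM) plus 0.5 μCi [14C]arachidonic acid for 10 min. Stopped at pH 3.5, ether-extracted; IC50 per metabolite by nonlinear regression.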

The target of test [3] is T1, Polyunsaturated fatty acid 5-lipoxygenase. Put plainly: In vitro for inhibition of LTB4 (leukotriene B4) production in isolated rat polymorphonuclear leukocytes (PMNs). The test is classed as functional. In short, it runs like this:
as §1

The species entered for the next test is Rattus norvegicus. Put plainly: Compound was tested in vitro for inhibition of 5-HETE production in isolated rat polymorphonuclear leukocytes (PMNs) at 50 uM. Format: functional.
For test [4], the species on record is Cavia porcellus. Put plainly: Competitive inhibition of LTD4-induced contraction of isolated guinea pig tracheal spiral strips.

SMILES strings stand for the structures.

Broadly, the inhibition in vivo is the change of the read-out against control, counted positive when it falls. As for `CCCCCC(=O)c1ccc(OCc2cccc(NC(=O)CC(=O)OC)c2)cc1O`, the inhibition in vivo at 50 mg/kg with Cavia porcellus [1] was -0.5%. For orientation: IC50 means the concentration that inhibits the measured activity by half. High values mean weaker potency in that assay, low ones greater potency in that assay. Take `COC(=O)C1CC(=O)N(c2cccc(COc3ccc(C(C)=O)c(F)c3)c2)C1` (configuration not stated): the IC50 in test [2] worked out at 5.35 µM; in test [3] it was 20.4 µM. The inhibition is the percentage by which the read-out fell short of the control. Take `COC(=O)CC(=O)Nc1cccc(COc2ccc(C(C)=O)cc2)c1`: in the test with Cavia porcellus [1], the inhibition in vivo at 50 mg/kg came out at 37.2%. The compound further yielded an inhibition at 50 µM in the test filed under Rattus norvegicus below 50%. Turning to `COC(=O)CCCC(=O)Nc1cccc(COc2ccc(C(C)=O)c(O)c2)c1`, in the test on Cavia porcellus [1], the inhibition in vivo at 50 mg/kg is -0.1%. In addition, the figures for the concentration for half-maximal inhibition (IC50) in test [2] and in test [3] were 32.7 µM and 39.3 µM, respectively. As for `COC(=O)CCC(=O)Nc1cccc(COc2ccc(C(C)=O)c(O)c2)c1`, the inhibition in vivo at 50 mg/kg in the test with Cavia porcellus [1] came out at 37.9%. With `COC(=O)CC(=O)Nc1cccc(COc2cccc(OC)c2)c1`, the inhibition at 50 µM in the test filed under Rattus norvegicus is below 50%. `CCc1ccc(OCc2cccc(NC(=O)CC(=O)OC)c2)cc1OC`: the inhibition in vivo at 50 mg/kg in the test on Cavia porcellus [1] is 0.2%. Still for that read-out and setting: as for `CCCCCC(=O)c1ccc(OCc2cccc(NC(=O)CCC(=O)OC)c2)cc1O`, the figure is 0%. On the same count and under the same terms, then `COC(=O)CC(=O)Nc1cccc(COc2ccc(C(C)=O)c(OC)c2)c1`, with 64.3%; and `CCCc1c(OCc2cccc(NC(=O)CC(=O)OC)c2)ccc(C(C)=O)c1O`, with 24.8%; and `COC(=O)C(=O)Nc1cccc(COc2ccc(C(C)=O)c(F)c2)c1`, with 57.3%.

On to `COC(=O)CC(=O)Nc1cccc(COc2ccc(C(C)=O)c(F)c2)c1`, for which the inhibition in vivo at 50 mg/kg in the test with Cavia porcellus [1] was 0%. Also, the IC50 in test [2] turned out to be 25.5 µM; in test [3], 22.5 µM. Take `CCc1ccc(OCc2cccc(NC(=O)CCC(=O)OC)c2)cc1OC`: the inhibition in vivo at 50 mg/kg in the test on Cavia porcellus [1] was 0.2%. The IC50 in test [2] was 5.6 µM; in test [3] it was 7.09 µM.

Regarding `CCCCCC(=O)c1ccc(OCc2cccc(NC(=O)CCC(=O)OC)c2)cc1OC`, the inhibition in vivo at 50 mg/kg in the test with Cavia porcellus [1] was 0%. The 50% inhibitory concentration (IC50) in test [2] amounted to 3.71 µM; in test [3], 3.87 µM.

For `CCCc1c(OCCCCc2nnn[nH]2)ccc(C(C)=O)c1O` [TOMELUKAST], the inhibition in vivo at 50 mg/kg in the test with Cavia porcellus [1] was found to be 78.8%. For the same compound, the IC50 turned out to be 41 µM in test [2] and 21.6 µM in test [3]. As usually defined, the pKB is −log10 of the KB, conventionally taken in molar units. A high value points to a low KB. With `COC(=O)CC(=O)Nc1cccc(COc2ccc(C(C)=O)c(O)c2)c1`, the inhibition in vivo at 50 mg/kg with Cavia porcellus [1] was found to be 61.4%. Further, the IC50 in test [2] came out at 14.2 µM; in test [3], 11.7 µM. In the test filed under Cavia porcellus [4], this compound returned a negative-log KB (pKB) of 4.94. For `CCCCCCc1ccc(OCc2cccc(NC(=O)CCC(=O)OC)c2)cc1OC`, in the test on Cavia porcellus [1], the inhibition in vivo at 50 mg/kg turned out to be 0.2%. As to `COC(=O)CCCC(=O)Nc1cccc(COc2ccc(C(C)=O)c(F)c2)c1`, the inhibition in vivo at 50 mg/kg in the test on Cavia porcellus [1] stood at 0%. Turning to `COC(=O)C(=O)Nc1cccc(COc2ccc(C(C)=O)c(O)c2)c1`, the inhibition in vivo at 50 mg/kg in the test on Cavia porcellus [1] was determined as 0.1%. Besides, the IC50 amounted to 25.1 µM in test [2] and 39.5 µM in test [3]. The matching figures for `CCCCCCc1ccc(OCc2cccc(NC(=O)CC(=O)OC)c2)cc1OC`: -0.2%, 1.59 µM and 1.7 µM. For the compound `COC(=O)CCC(=O)Nc1cccc(COc2ccc(C(C)=O)c(F)c2)c1`, the inhibition in vivo at 50 mg/kg in the test on Cavia porcellus [1] worked out at 20.8%. Regarding `CCCCCC(=O)c1ccc(OCc2cccc(NC(=O)CC(=O)OC)c2)cc1OC`, in the test with Cavia porcellus [1], the inhibition in vivo at 50 mg/kg stood at 0%.

As to `COC(=O)CCC(=O)Nc1cccc(COc2ccc(C(C)=O)c(OC)c2)c1`, in the test on Cavia porcellus [1], the inhibition in vivo at 50 mg/kg turned out to be 0.11%.

For the origin of these results see ChEMBL document CHEMBL1123517, “Synthesis and antiallergic activity of a novel series of 5-lipoxygenase inhibitors” (J Med Chem, 1986).
